Source: ChEMBL document CHEMBL4689842, “EUbOPEN Chemogenomics Library wave 1” (2021)
Where “and” joins values, the source holds several entries; their conditions need not be identical. Identical values can stand only once.

Test system: Fibroblast
Test: Multiplex assay against human fibroblast
Assay type: toxicity, cell-based
Method in brief: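 Hoechst33342, BioTracker Green Microtubule Cytoskeleton Dye, MitoTracker Red and Annexin V Alexa Fluor 680 were added to live cells at seeding, and imaging on a CQ1 microscope at 37°C and 5% CO2 followed compound addition. Gating by CellPathfinder machine learning separated cells into Hoechst high-intensity objects or normal cells, then normal cells into healthy, pyknosed or fragmented nuclei, then pyknosed cells into mitotic or apoptotic. Per cents of healthy-nucleus cells are reported for the tubulin, mitochondrial-mass and membrane-permeability phenotypes.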

[1] = 12 h, 1 µM, compound concentration 1 uM, replicate 1
[2] = 12 h, 1 µM, compound concentration 1 uM, replicate 2
[3] = 12 h, 10 µM, compound concentration 10 uM, replicate 1
[4] = 12 h, 10 µM, compound concentration 10 uM, replicate 2
[5] = 24 h, 1 µM, compound concentration 1 uM, replicate 1
[6] = 24 h, 1 µM, compound concentration 1 uM, replicate 2
[7] = 24 h, 10 µM, compound concentration 10 uM, replicate 1
[8] = 24 h, 10 µM, compound concentration 10 uM, replicate 2

With `C=CC(=O)Nc1cc2c(Nc3ccc(F)c(Cl)c3)ncnc2cc1OCCCN1CCOCC1.Cl.Cl` [CANERTINIB DIHYDROCHLORIDE] the “Population Apoptotic (%)” value [1] was 73%, the “Population Fragmented Nuclei (%)” value [1] was 35% and the “Population Healthy Nuclei (%)” value [1] was 53%. The “Population Hoechst High Intensity Objects (%)” value [1] was 29%, the “Population Membrane Permeable-Phenotype (%)” value [1] was 28% and the “Population Mitochondria Different-Phenotype (%)” value [1] was 21%. The “Population Mitotic Cells (%)” value [1] was 26%, the “Population Normal (%)” value [1] was 70% and the “Population Pyknosed Nuclei (%)” value [1] was 10%. For the same compound, the “Population Tubulin-Different-Phenotype (%)” value [1] was 83%, the “Total Cell Count” value [1] was 198 and the “Population Apoptotic (%)” value [2] was 100%. For the same compound, the “Population Fragmented Nuclei (%)” value [2] was 58%, the “Population Healthy Nuclei (%)” value [2] was 35% and the “Population Hoechst High Intensity Objects (%)” value [2] was 39%. The “Population Membrane Permeable-Phenotype (%)” value [2] was 20%, the “Population Mitochondria Different-Phenotype (%)” value [2] was 66% and the “Population Mitotic Cells (%)” value [2] was 0%. For the same compound, the “Population Normal (%)” value [2] was 60%, the “Population Pyknosed Nuclei (%)” value [2] was 5% and the “Population Tubulin-Different-Phenotype (%)” value [2] was 91%. The “Total Cell Count” value [2] was 110, the “Population Apoptotic (%)” value [3] was 56% and the “Population Fragmented Nuclei (%)” value [3] was 35%. The “Population Healthy Nuclei (%)” value [3] was 45%, the “Population Hoechst High Intensity Objects (%)” value [3] was 13% and the “Population Mitotic Cells (%)” value [3] was 43%. For the same compound, the “Population Normal (%)” value [3] was 86%, the “Population Pyknosed Nuclei (%)” value [3] was 18% and the “Population Tubulin-Different-Phenotype (%)” value [3] was 20%. The “Total Cell Count” value [3] was 227, the “Population Apoptotic (%)” value [4] was 57% and the “Population Fragmented Nuclei (%)” value [4] was 60%. For the same compound, the “Population Healthy Nuclei (%)” value [4] was 31%, the “Population Hoechst High Intensity Objects (%)” value [4] was 43% and the “Population Membrane Permeable-Phenotype (%)” value [4] was 10%. For the same compound, the “Population Mitochondria Different-Phenotype (%)” value [4] was 10%, the “Population Mitotic Cells (%)” value [4] was 42% and the “Population Normal (%)” value [4] was 56%. The “Population Pyknosed Nuclei (%)” value [4] was 7%, the “Population Tubulin-Different-Phenotype (%)” value [4] was 27% and the “Total Cell Count” value [4] was 160. The “Population Apoptotic (%)” value [5] was 71%, the “Population Fragmented Nuclei (%)” value [5] was 26% and the “Population Healthy Nuclei (%)” value [5] was 38%. For the same compound, the “Population Hoechst High Intensity Objects (%)” value [5] was 41%, the “Population Membrane Permeable-Phenotype (%)” value [5] was 19% and the “Population Mitochondria Different-Phenotype (%)” value [5] was 51%. For the same compound, the “Population Mitotic Cells (%)” value [5] was 28%, the “Population Normal (%)” value [5] was 58% and the “Population Pyknosed Nuclei (%)” value [5] was 35%. The “Population Tubulin-Different-Phenotype (%)” value [5] was 64%, the “Total Cell Count” value [5] was 137 and the “Population Apoptotic (%)” value [6] was 100%. The “Population Fragmented Nuclei (%)” value [6] was 59%, the “Population Healthy Nuclei (%)” value [6] was 26% and the “Population Hoechst High Intensity Objects (%)” value [6] was 39%. For the same compound, the “Population Membrane Permeable-Phenotype (%)” value [6] was 23%, the “Population Mitochondria Different-Phenotype (%)” value [6] was 76% and the “Population Mitotic Cells (%)” value [6] was 0%. For the same compound, the “Population Normal (%)” value [6] was 60%, the “Population Pyknosed Nuclei (%)” value [6] was 14% and the “Population Tubulin-Different-Phenotype (%)” value [6] was 61%. The “Total Cell Count” value [6] was 81, the “Population Apoptotic (%)” value [7] was 79% and the “Population Fragmented Nuclei (%)” value [7] was 36%. The “Population Healthy Nuclei (%)” value [7] was 50%, the “Population Hoechst High Intensity Objects (%)” value [7] was 12% and the “Population Membrane Permeable-Phenotype (%)” value [7] was 1%. The “Population Mitochondria Different-Phenotype (%)” value [7] was 10%, the “Population Mitotic Cells (%)” value [7] was 20% and the “Population Normal (%)” value [7] was 87%. The “Population Pyknosed Nuclei (%)” value [7] was 12%, the “Population Tubulin-Different-Phenotype (%)” value [7] was 11% and the “Total Cell Count” value [7] was 220. The “Population Apoptotic (%)” value [8] was 50%, the “Population Fragmented Nuclei (%)” value [8] was 73% and the “Population Healthy Nuclei (%)” value [8] was 20%. The “Population Hoechst High Intensity Objects (%)” value [8] was 44%, the “Population Membrane Permeable-Phenotype (%)” value [8] was 5% and the “Population Mitochondria Different-Phenotype (%)” value [8] was 16%. For the same compound, the “Population Mitotic Cells (%)” value [8] was 50%, the “Population Normal (%)” value [8] was 55% and the “Population Pyknosed Nuclei (%)” value [8] was 6%. The “Population Tubulin-Different-Phenotype (%)” value [8] was 33% and the “Total Cell Count” value [8] was 159.

In the case of `COc1ccc(Oc2cc(NCCC(F)(F)F)c3ncc(-c4ccc(C(=O)NC5CC5)c(C)c4)n3n2)c(F)c1F` [BAY-1217389], the “Population Apoptotic (%)” value [3] was 63% and 54%, the “Population Fragmented Nuclei (%)” value [3] was 28% and 27% and the “Population Healthy Nuclei (%)” value [3] was 48% and 59%. For the same compound, the “Population Hoechst High Intensity Objects (%)” value [3] was 18% and 14%, the “Population Membrane Permeable-Phenotype (%)” value [3] was 18% and 15% and the “Population Mitotic Cells (%)” value [3] was 36% and 45%. The “Population Normal (%)” value [3] was 81% and 85%, the “Population Pyknosed Nuclei (%)” value [3] was 23% and 12% and the “Population Tubulin-Different-Phenotype (%)” value [3] was 45% and 31%. For the same compound, the “Total Cell Count” value [3] was 203 and 339, the “Population Apoptotic (%)” value [4] was 65% and 22% and the “Population Fragmented Nuclei (%)” value [4] was 35% and 55%. For the same compound, the “Population Healthy Nuclei (%)” value [4] was 33% and 28%, the “Population Hoechst High Intensity Objects (%)” value [4] was 23% and 34% and the “Population Membrane Permeable-Phenotype (%)” value [4] was 20%. For the same compound, the “Population Mitochondria Different-Phenotype (%)” value [4] was 34% and 18%, the “Population Mitotic Cells (%)” value [4] was 35% and 77% and the “Population Normal (%)” value [4] was 76% and 65%. For the same compound, the “Population Pyknosed Nuclei (%)” value [4] was 30% and 16%, the “Population Tubulin-Different-Phenotype (%)” value [4] was 38% and 50% and the “Total Cell Count” value [4] was 170 and 86. The “Population Apoptotic (%)” value [7] was 77% and 48%, the “Population Fragmented Nuclei (%)” value [7] was 30% and 23% and the “Population Healthy Nuclei (%)” value [7] was 41% and 63%. The “Population Hoechst High Intensity Objects (%)” value [7] was 15% and 13%, the “Population Membrane Permeable-Phenotype (%)” value [7] was 12% and 8% and the “Population Mitotic Cells (%)” value [7] was 22% and 51%. The “Population Normal (%)” value [7] was 84% and 86%, the “Population Pyknosed Nuclei (%)” value [7] was 27% and 13% and the “Population Tubulin-Different-Phenotype (%)” value [7] was 59% and 27%. The “Total Cell Count” value [7] was 211 and 319, the “Population Fragmented Nuclei (%)” value [8] was 54% and 47% and the “Population Healthy Nuclei (%)” value [8] was 20% and 36%. The “Population Hoechst High Intensity Objects (%)” value [8] was 19% and 30%, the “Population Membrane Permeable-Phenotype (%)” value [8] was 18% and 19% and the “Population Mitochondria Different-Phenotype (%)” value [8] was 18% and 23%. The “Population Mitotic Cells (%)” value [8] was 32% and 88%, the “Population Normal (%)” value [8] was 80% and 69% and the “Population Pyknosed Nuclei (%)” value [8] was 24% and 15%. For the same compound, the “Population Tubulin-Different-Phenotype (%)” value [8] was 29% and 52%.
